Assays:
[1] = tested on: murine xenograft models of breast cancer; conditions: systemic i.p. injection ref 23, 25; cited from earlier work
[2] = human, microsomes
SCC-4 xenografts = assay: Antitumor efficacy of intratumorally administered taccalonolides; type: in vivo; conditions: intratumoral
[3] = Hydrolysis of the C-15 acetoxy group of AF to AJ; type: physicochemical; conditions: serum in vitro
[4] = In vivo pharmacokinetic assessment in mice, plasma LC-MS; conditions: 300 µg IV, mouse plasma
How it was run: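 Female athymic nude mice, 6–7 weeks, got a single 300 µg tail-vein bolus in 100 µL PBS/5% ethanol. Blood was taken by cardiac puncture under CO2 anaesthesia pre-dose, at end of infusion, 0.25, 0.5, 1 and 2 h (3–5 mice/time point). EDTA plasma (1,200 rcf, 10 min), 100 µL extracted into 1 mL cold ethyl acetate. Quantified against 1/X2-weighted linear calibration. Non-compartmental AUC by linear trapezoid, extrapolated to infinity.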

Row | Structure (SMILES) | antitumor efficacy on systemic administration [1] | NADPH-free intrinsic clearance ([2]; pH 7.4) [mL/min/mg] | weight loss or other toxicities (SCC-4 xenografts; two 40 µg injections on days 0 and 3) | hydrolysis of the C-15 acetoxy group [3] | rate of clearance (microsomal intrinsic clearance) [2] | NADPH-dependent intrinsic clearance ([2]; pH 7.4) [mL/min/mg] | effect on tumor growth (SCC-4 xenografts; 20 µg total dose) | effect on tumor growth (SCC-4 xenografts; 80 µg total dose, over the course of the trial) | drug in the plasma 120 min after injection [4]
1 | CC(=O)O[C@@H]1[C@H]2[C@H]3[C@H]([C@H](OC(C)=O)[C@H](OC(C)=O)[C@]2(C)[C@H]2[C@H](C)[C@H]4O[C@]45OC(=O)[C@@](C)(O)[C@]5(C)[C@H]12)[C@]1(C)[C@H](C[C@@H]2O[C@@H]2[C@@H]1OC(C)=O)C(=O)[C@@H]3O [taccalonolide AF] | demonstrated antitumor efficacy | 0.0 | no associated weight loss or other toxicities | observed | – | – | – | – | –
2 | CC(=O)CC(c1ccccc1)c1c(O)c2ccccc2oc1=O (centres unmarked) [warfarin] | – | 0.0 | – | – | no clearance | 0.0 | – | – | –
3 | CC(=O)O[C@H]1[C@H]2[C@H]([C@@H]3[C@@H](O)[C@@H]4[C@H]([C@H](C)[C@H]5O[C@]56OC(=O)[C@@](C)(O)[C@]46C)[C@@]3(C)[C@H]1OC(C)=O)[C@@H](O)C(=O)[C@H]1C[C@@H]3O[C@@H]3[C@H](OC(C)=O)[C@]21C [taccalonolide AJ] | no evidence of antitumor efficacy | – | – | – | – | – | no inhibition of tumor growth | robust and prolonged inhibition of tumor growth | no drug detectable

From PMC5553283 (Journal of natural products, 2017)
